Experimental data taken from ChEMBL document CHEMBL3352276, “Design, synthesis and in vitro antitumor activity of novel N-substituted-4-phenyl/benzylphthalazin-1-ones” (Eur J Med Chem, 2015).
Active and inactive are the calls of the source. No cut-off for these calls is given here.

Tests used:
HT-29 [1] = assay: Ratio of doxorubicin IC50 to compound IC50 for human HT-29 cells; assay type: functional
HepG2 [2] = assay: Antiproliferative activity against human HepG2 cells after 72 hrs by SRB assay; assay type: functional, cell-based; settings: HepG2, 72 h
HT-29 [3] = assay: Antiproliferative activity against human HT-29 cells after 72 hrs by SRB assay; assay type: functional, cell-based; settings: HT-29, 72 h
Procedure, shortened: (§1)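 SRB assay. HT-29 grown in DMEM; HepG2 and MCF-7 grown in RPMI-1640, all with 10% heat-inactivated FBS at 37 °C under 5% CO2. Cells seeded at 1000–2000/well, left 24 h, then exposed to a range of concentrations for 72 h. Fixed with 10% TCA for 1 h at 4 °C, stained with 0.4% SRB, OD read at 564 nm. IC50 taken from a Boltzmann sigmoidal nonlinear fit. Mean ± S.D. of three separate experiments.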

MCF7 = assay: Antiproliferative activity against human MCF7 cells after 72 hrs by SRB assay; assay type: functional, cell-based; settings: MCF7, 72 h; procedure, shortened: as §1
HepG2 [4] = assay: Induction of apoptosis in human HepG2 cells assessed as down regulation of Bcl2 expression at IC50 by sandwich ELISA relative to untreated control; assay type: functional
HepG2 [5] = assay: Cell cycle arrest in human HepG2 cells assessed as increase in S phase at IC50 for 24 hrs by propidium iodide staining-based FACS analysis relative to untreated control
HepG2 [6] = assay: Induction of apoptosis in human HepG2 cells assessed as upregulation of Bax expression at IC50 by sandwich ELISA relative to untreated control; assay type: functional
HepG2 [7] = assay: Induction of apoptosis in human HepG2 cells assessed as increase in caspase-3 expression at IC50 by sandwich ELISA relative to untreated control; assay type: functional
HepG2 [8] = assay: Cell cycle arrest in human HepG2 cells assessed as reduction in G0/G1 phase at IC50 for 24 hrs by propidium iodide staining-based FACS analysis relative to untreated control; assay type: functional; design: Activity: scale not given: the % may be the effect or the level left
Procedure, shortened: (§2)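 HepG2 cells exposed 24 h at each compound's preset concentration. Then washed in ice-cold PBS, fixed in ice-cold 70% ethanol, treated with 0.1 mg/ml RNase and stained with PI. DNA content read by flow cytometry, and phase distribution compared with untreated control. Triplicate experiments.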

HepG2 [9] = assay: Cell cycle arrest in human HepG2 cells assessed as accumulation at preG1 phase at IC50 for 24 hrs by propidium iodide staining-based FACS analysis relative to untreated control; assay type: functional; procedure, shortened: as §2
HepG2 [10] = assay: Induction of apoptosis in human HepG2 cells assessed as apoptotic cells after 24 hrs by annexin-V/FITC-propidium iodide staining-based FACS analysis relative to untreated control; assay type: functional
Procedure, shortened: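 HepG2 cells treated for 24 h, harvested and washed in PBS. 10^5 cells stained with annexin V-FITC and PI from a detection kit. Flow cytometry used unstained cells for voltage and compensation. Early plus late apoptotic quadrants (LR+UR) compared with control. Triplicate experiments.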

HT-29 [11] = assay: Induction of apoptosis in human HT-29 cells assessed as increase in caspase-3 expression at IC50 by sandwich ELISA relative to untreated control; assay type: functional
HepG2 [12] = assay: Cell cycle arrest in human HepG2 cells assessed as reduction in S phase at IC50 for 24 hrs by propidium iodide staining-based FACS analysis relative to untreated control; assay type: functional; procedure, shortened: as §2
HepG2 [13] = assay: Ratio of doxorubicin IC50 to compound IC50 for human HepG2 cells; assay type: functional
Procedure, shortened: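 SRB growth assay: HepG2 in RPMI-1640 + 10% heat-inactivated FBS, seeded 1000–2000 cells/well, dosed after 24 h with graded concentrations alongside doxorubicin for 72 h; TCA-fixed, SRB-stained, OD 564 nm. IC50 fitted as Boltzmann sigmoidal curve vs untreated controls, three separate experiments; ratio = doxorubicin IC50 / compound IC50 from the same assay.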

Row | SMILES | IC50 (HepG2 [2]) | IC50 (HT-29 [3]) | IC50 (MCF7) | further results
1 | O=C(Cn1nc(-c2ccccc2)c2ccccc2c1=O)Nc1ccc(Cl)cc1 | 10.3 µM | 4.02 µM | 33 µM | Ratio IC50 (HT-29 [1]): 1.9
2 | O=C(Cn1nc(Cc2ccccc2)c2ccccc2c1=O)Nc1cccc(C(F)(F)F)c1 | 3.52 µM | 61 µM | 3.85 µM | Activity (HepG2 [4]): 22%; Activity (HepG2 [5]): 27.7%; Activity (HepG2 [6]): 39.9%; Ratio (HepG2 [7]): 2.8; Activity (HepG2 [8]): 32.3%; Ratio (HepG2 [9]): 9.4; Ratio (HepG2 [10]): 2.7
3 | COc1ccc(NC(=O)Cn2nc(-c3ccccc3)c3ccccc3c2=O)cc1 | > 100 µM | > 100 µM | 77 µM | 
4 | O=C(Cn1nc(Cc2ccccc2)c2ccccc2c1=O)Nc1ccccc1Cl | 1.2 µM | 42.8 µM | 89 µM | Activity (HepG2 [4]): 34%; Ratio IC50 (HepG2 [13]): 2.9; Activity (HepG2 [6]): 80.2%; Ratio (HepG2 [7]): 4; Ratio (HepG2 [8]): 2; Ratio (HepG2 [9]): 28; Ratio (HepG2 [12]): 1.9; Ratio (HepG2 [10]): 9.5
5 | O=C(Cn1nc(-c2ccccc2)c2ccccc2c1=O)Nc1cccc(C(F)(F)F)c1 | 3.5 µM | 41.2 µM | 58 µM | Activity (HepG2 [4]): 9.6%; Activity (HepG2 [6]): 44%; Ratio (HepG2 [7]): 2.5; Activity (HepG2 [8]): inactive; Activity (HepG2 [9]): inactive; Activity (HepG2 [12]): inactive; Ratio (HepG2 [10]): 2.1
6 | O=C(Cn1nc(Cc2ccccc2)c2ccccc2c1=O)Nc1ccccc1 | 66 µM | 95.4 µM | 36 µM | 
7 | O=C(Cn1nc(Cc2ccccc2)c2ccccc2c1=O)Nc1cccc(Cl)c1 | 14.3 µM | 3.68 µM | 10.8 µM | Ratio IC50 (HT-29 [1]): 2
8 | COc1ccc(NC(=O)Cn2nc(Cc3ccccc3)c3ccccc3c2=O)cc1 | 69 µM | > 100 µM | 62 µM | 
9 | O=C(Cn1nc(Cc2ccccc2)c2ccccc2c1=O)Nc1ccc(F)cc1 | 27 µM | 98 µM | 30 µM | 

The next lines start with results.

Row | IC50 (HepG2 [2]) | IC50 (HT-29 [3]) | IC50 (MCF7) | SMILES | further results
10 | 3.45 µM | 7.7 µM |  | COc1cccc2c1C(=O)c1c(O)c3c(c(O)c1C2=O)C[C@@](O)(C(=O)CO)C[C@@H]3O[C@H]1C[C@H](N)[C@H](O)[C@H](C)O1 [DOXORUBICIN] | 
11 | 33 µM | 88.6 µM | 30 µM | O=C(Cn1nc(-c2ccccc2)c2ccccc2c1=O)Nc1ccccc1Cl | 
12 | > 100 µM | 2.98 µM | 13 µM | O=C(Cn1nc(Cc2ccccc2)c2ccccc2c1=O)Nc1ccc(Cl)cc1 | Ratio IC50 (HT-29 [1]): 2.6
13 | 3.29 µM | 3.05 µM | 74 µM | O=C(Cn1nc(-c2ccccc2)c2ccccc2c1=O)Nc1cccc(Cl)c1 | Ratio IC50 (HT-29 [1]): 2.5; Activity (HepG2 [4]): 22%; Activity (HepG2 [6]): 43.5%; Ratio (HepG2 [7]): 3; Activity (HepG2 [8]): inactive; Ratio (HT-29 [11]): 5.6; Activity (HepG2 [9]): inactive; Activity (HepG2 [12]): inactive; Ratio (HepG2 [10]): 2.4
14 | 10.6 µM | 46.2 µM | 35 µM | O=C(Cn1nc(-c2ccccc2)c2ccccc2c1=O)Nc1ccc(F)cc1 | 
15 | 13.4 µM | 99 µM | 43 µM | O=C(Cn1nc(-c2ccccc2)c2ccccc2c1=O)Nc1ccccc1 | 
